Experimental data reported in ChEMBL document CHEMBL3585325, “Discovery of (1R,2S)-2-{[(2,4-Dimethylpyrimidin-5-yl)oxy]methyl}-2-(3-fluorophenyl)-N-(5-fluoropyridin-2-yl)cyclopropanecarboxamide (E2006): A Potent and Efficacious Oral Orexin Receptor Antagonist” (J Med Chem, 2015).
Values after ≈ are worked out from the molar mass of the structure shown.

Key:
[1] = target: T1, Orexin receptor type 2 (Homo sapiens, UniProt O43614); assay: Binding affinity to human OX2R by radioligand displacement binding assay
T1 sequence (O43614 whole entry): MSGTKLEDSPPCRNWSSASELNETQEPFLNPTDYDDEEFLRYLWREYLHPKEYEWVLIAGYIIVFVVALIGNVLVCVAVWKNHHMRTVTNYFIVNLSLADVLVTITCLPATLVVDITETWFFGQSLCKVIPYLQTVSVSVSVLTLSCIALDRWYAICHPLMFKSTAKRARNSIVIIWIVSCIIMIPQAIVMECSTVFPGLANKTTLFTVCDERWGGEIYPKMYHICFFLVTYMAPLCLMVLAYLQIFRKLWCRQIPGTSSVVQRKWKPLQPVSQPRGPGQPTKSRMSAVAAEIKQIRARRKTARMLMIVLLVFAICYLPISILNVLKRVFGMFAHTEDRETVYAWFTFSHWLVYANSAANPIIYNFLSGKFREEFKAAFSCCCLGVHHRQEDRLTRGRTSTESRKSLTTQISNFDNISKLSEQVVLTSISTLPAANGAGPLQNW

[2] = target: T2, Orexin/Hypocretin receptor type 1 (Homo sapiens, UniProt O43613); assay: Binding affinity to human OX1R by radioligand displacement binding assay
T2 sequence (O43613 whole entry): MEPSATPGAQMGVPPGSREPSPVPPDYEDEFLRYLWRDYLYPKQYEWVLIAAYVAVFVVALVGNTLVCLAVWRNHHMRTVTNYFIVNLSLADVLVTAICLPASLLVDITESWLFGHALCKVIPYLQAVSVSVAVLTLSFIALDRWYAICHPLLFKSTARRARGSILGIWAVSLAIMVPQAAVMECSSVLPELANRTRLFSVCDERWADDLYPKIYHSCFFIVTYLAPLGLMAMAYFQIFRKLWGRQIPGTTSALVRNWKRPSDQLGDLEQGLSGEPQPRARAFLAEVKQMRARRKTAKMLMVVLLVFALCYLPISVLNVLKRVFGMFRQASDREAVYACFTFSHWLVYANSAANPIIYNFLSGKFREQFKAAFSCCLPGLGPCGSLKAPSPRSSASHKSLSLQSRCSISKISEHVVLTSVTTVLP
Outline: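 Ki values come from single experiments run in triplicate.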

[3] = Aqueous solubility of the compound in Dulbecco's phosphate buffered saline at pH 7.4 by DMSO solution precipitation method; type: physicochemical
Outline: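 Solubility in Dulbecco's PBS at pH 7.4, measured at room temperature by precipitation from a DMSO solution.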

[4] = Aqueous solubility of the compound in Japanese Pharmacopoeia 1st fluid at pH 1.2 by DMSO solution precipitation method; type: physicochemical
Outline: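 Solubility in Japanese Pharmacopoeia 1st fluid (aqueous HCl containing 34 mM NaCl), pH 1.2, measured at room temperature by precipitation from a DMSO solution.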

[5] = target: CYP3A (Homo sapiens, UniProt P08684+P20815+P24462+Q9HB55); assay: Time dependent inhibition of CYP3A in human liver microsomes assessed as enzyme activity using midazolam as substrate at 10 uM incubated for 30 mins prior to substrate addition for 10 mins by LC-MS/MS analysis; type: ADME; parameters: scale not given: the % may be the effect or the level left; details: probe midazolam, read-out: Activity
Outline: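 Test compound at 10 μM preincubated 30 min at 37 °C with human liver microsomes (0.2 mg/mL), with or without an NADPH-generating system. Mixture then diluted 10-fold into a marker-substrate cocktail plus NADPH system and incubated 10 min at 37 °C. Midazolam served as the CYP3A probe. Metabolites measured by LC−MS/MS. Result is the residual activity with NADPH relative to without, as % of control.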

[6] = Metabolic stability in human liver microsomes assessed as residual ratio at 0.3 uM after 15 mins by LC-MS analysis; type: ADME; details: read-out: Stability
Outline: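 Human liver microsomes (0.2 mg/mL) incubated with test compound at 0.3 μM in 0.1% DMSO for 15 min at 37 °C, with and without an NADPH-generating system. Reaction stopped with acetonitrile/methanol (7:3) containing internal standard. Parent compound quantified by LC−MS. Value is the residual ratio in the presence versus absence of NADPH.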

[7] = Activity at P-gp (unknown origin) assessed as corrected flux ratio; type: ADME; details: human
Outline: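 Reported as corrected flux ratio, i.e. the MDR1 flux ratio divided by the PK1 flux ratio.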

[8] = target: T3, Cytochrome P450 1A2 (Homo sapiens, UniProt P05177); assay: Inhibition of CYP1A2 in human liver microsomes using phenacetin as susbtrate incubated for 30 mins prior to substrate addition for 10 mins by LC-MS/MS analysis; type: ADME
T3 sequence (P05177 whole entry): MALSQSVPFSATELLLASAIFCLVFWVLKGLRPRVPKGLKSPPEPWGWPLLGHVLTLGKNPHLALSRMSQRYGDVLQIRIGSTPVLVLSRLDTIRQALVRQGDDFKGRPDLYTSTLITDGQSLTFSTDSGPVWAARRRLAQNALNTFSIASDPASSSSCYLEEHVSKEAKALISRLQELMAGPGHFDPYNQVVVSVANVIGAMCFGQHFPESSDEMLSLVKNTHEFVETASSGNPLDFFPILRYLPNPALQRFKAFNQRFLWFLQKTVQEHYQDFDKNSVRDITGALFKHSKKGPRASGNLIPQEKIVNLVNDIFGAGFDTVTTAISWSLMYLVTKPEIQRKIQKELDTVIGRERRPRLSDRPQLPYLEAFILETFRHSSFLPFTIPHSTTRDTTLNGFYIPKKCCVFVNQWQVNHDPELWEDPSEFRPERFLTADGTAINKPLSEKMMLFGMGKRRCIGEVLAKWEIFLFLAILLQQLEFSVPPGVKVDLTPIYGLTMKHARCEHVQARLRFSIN

[9] = target: T4, Cytochrome P450 2C8 (Homo sapiens, UniProt P10632); assay: Inhibition of CYP2C8 in human liver microsomes using rosiglitazone as susbtrate incubated for 30 mins prior to substrate addition for 10 mins by LC-MS/MS analysis; type: ADME
T4 sequence (P10632 whole entry): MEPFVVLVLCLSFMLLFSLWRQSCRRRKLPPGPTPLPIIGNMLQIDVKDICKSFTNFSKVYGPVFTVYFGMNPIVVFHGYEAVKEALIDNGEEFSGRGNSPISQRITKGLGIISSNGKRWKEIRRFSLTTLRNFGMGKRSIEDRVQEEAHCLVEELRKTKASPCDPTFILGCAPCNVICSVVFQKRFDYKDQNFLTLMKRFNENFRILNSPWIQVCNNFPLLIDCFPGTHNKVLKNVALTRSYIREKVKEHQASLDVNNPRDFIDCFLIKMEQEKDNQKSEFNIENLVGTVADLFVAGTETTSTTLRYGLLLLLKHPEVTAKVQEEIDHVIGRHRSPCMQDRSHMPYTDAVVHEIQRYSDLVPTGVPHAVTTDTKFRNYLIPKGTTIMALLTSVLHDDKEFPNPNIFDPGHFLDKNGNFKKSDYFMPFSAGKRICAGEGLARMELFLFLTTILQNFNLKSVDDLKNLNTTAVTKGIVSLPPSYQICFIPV

[10] = target: Cytochrome P450 2C9 (Homo sapiens, UniProt P11712); assay: Inhibition of CYP2C9 in human liver microsomes using tolbutamide as susbtrate incubated for 30 mins prior to substrate addition for 10 mins by LC-MS/MS analysis; type: ADME
Cytochrome P450 2C9, sequence (P11712 whole entry): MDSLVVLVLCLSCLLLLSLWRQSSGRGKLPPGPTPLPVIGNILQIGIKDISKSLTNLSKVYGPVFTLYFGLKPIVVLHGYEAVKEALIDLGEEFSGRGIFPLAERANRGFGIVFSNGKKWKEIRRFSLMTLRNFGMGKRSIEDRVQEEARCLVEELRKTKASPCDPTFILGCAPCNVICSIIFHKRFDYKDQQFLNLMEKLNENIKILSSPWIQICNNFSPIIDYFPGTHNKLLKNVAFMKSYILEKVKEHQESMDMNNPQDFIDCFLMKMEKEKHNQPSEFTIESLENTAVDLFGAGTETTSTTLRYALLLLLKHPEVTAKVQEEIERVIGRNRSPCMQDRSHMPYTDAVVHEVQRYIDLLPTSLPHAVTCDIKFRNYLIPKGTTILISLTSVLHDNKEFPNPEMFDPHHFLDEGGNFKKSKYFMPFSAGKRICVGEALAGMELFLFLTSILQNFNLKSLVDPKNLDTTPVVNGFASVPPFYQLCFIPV

[11] = target: Cytochrome P450 2C19 (Homo sapiens, UniProt P33261); assay: Inhibition of CYP2C19 in human liver microsomes using S-mephenytoin as susbtrate incubated for 30 mins prior to substrate addition for 10 mins by LC-MS/MS analysis; type: ADME
Cytochrome P450 2C19, sequence (P33261 whole entry): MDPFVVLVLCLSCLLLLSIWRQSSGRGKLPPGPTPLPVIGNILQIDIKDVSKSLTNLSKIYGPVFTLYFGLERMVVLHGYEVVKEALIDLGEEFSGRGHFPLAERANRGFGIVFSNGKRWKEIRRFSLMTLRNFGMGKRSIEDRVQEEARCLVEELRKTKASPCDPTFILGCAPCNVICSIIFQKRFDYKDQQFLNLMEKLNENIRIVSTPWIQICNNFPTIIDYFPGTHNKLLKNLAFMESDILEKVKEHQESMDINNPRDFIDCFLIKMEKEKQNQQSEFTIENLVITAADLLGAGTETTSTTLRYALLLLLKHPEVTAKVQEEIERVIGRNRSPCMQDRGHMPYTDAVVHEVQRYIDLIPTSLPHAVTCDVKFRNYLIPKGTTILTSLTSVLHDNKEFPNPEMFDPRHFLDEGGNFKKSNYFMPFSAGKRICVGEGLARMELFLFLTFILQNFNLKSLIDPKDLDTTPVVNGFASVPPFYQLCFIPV

[12] = target: Cytochrome P450 2D6 (Homo sapiens, UniProt P10635); assay: Inhibition of CYP2D6 in human liver microsomes using bufuralol as susbtrate incubated for 30 mins prior to substrate addition for 10 mins by LC-MS/MS analysis; type: ADME
Cytochrome P450 2D6, sequence (P10635 whole entry): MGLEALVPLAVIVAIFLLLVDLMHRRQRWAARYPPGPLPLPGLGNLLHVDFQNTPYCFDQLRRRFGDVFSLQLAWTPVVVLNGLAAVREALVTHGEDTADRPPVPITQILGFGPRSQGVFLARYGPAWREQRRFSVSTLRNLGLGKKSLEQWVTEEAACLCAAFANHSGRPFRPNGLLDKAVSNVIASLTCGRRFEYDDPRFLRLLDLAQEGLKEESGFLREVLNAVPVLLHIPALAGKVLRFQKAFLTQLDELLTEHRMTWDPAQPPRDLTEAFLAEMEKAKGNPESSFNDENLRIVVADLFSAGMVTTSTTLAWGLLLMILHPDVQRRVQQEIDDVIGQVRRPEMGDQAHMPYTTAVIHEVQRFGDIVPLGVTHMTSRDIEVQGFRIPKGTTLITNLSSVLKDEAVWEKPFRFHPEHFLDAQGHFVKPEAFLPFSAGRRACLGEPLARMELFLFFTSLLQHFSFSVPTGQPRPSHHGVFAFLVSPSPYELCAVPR

**Q.** For `COc1ccc(OC[C@@]2(c3ccccc3)C[C@H]2C(=O)Nc2ccc(C#N)cn2)cc1OC`, which Ki [1] is on record?
**A.** Its Ki is 0.005 µM.

**Q.** And the Ki [2]?
**A.** Its Ki is 0.106 µM.

**Q.** And the solubility kinetic [3]?
**A.** The solubility kinetic was 15 µM (≈ 6.44 µg/mL).

**Q.** And the solubility kinetic [4]?
**A.** The solubility kinetic was 25 µM (≈ 10.7 µg/mL).

**Q.** What about the activity at 10 min, 10 µM [5] of the same molecule?
**A.** The activity at 10 min, 10 µM was 49%.

**Q.** And the remaining at 0.25 h, 0.3 µM [6]?
**A.** The remaining at 0.25 h, 0.3 µM was 80%.

**Q.** And the Ratio [7]?
**A.** Its Ratio is 1.

**Q.** And the IC50 [8]?
**A.** Its IC50 is > 10 µM.

**Q.** What about the IC50 [9] of the same molecule?
**A.** The IC50 was 8 µM.

**Q.** And the IC50 [10]?
**A.** Its IC50 is > 10 µM.

**Q.** What about the IC50 [11] of the same molecule?
**A.** The IC50 was 8.6 µM.

**Q.** And the IC50 [12]?
**A.** Its IC50 is > 10 µM.
